Measured values as given in PMC8159431 (Chemical Science, 2020).
Read-outs that look alike come from different tables or passages of the source.

What was measured:
Assay type in all cases: binding
[1] = biological target: tau aggregates (Tau-441 human) (Homo sapiens, UniProt P10636); test: Fluorimeter assay with aliquots of the tau aggregation; conditions: tau aggregates at different time points
Aβ40 aggregates = Aβ40 aggregates (Homo sapiens, UniProt P05067)
Procedure, shortened: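 Aβ40 aggregates were taken at 90 min, 200 min and 24 h from a compound-free aggregation run and ultracentrifuged. They were titrated with a range of probe concentrations, and fluorescence intensity was read. Kd was obtained by curve fitting (n = 3). Binding ratio is Kd relative to the Kd of the 50% sucrose tau fraction.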

[2] = biological target: tau (0N4R) aggregates, sucrose gradient fractions (Homo sapiens, UniProt P10636)
Procedure, shortened: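 Tau aggregates were separated by sucrose gradient ultracentrifugation into 10–50% fractions, and the 20% fraction was characterised by TEM. Each fraction was titrated with the test compound and fluorescence intensity was read. Kd was obtained by curve fitting (n = 3–6). Ratios compare Kd with the 50% sucrose tau Kd, and tau Kd with the Kd for Aβ40 aggregates at 200 min.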

tau (0N4R) aggregates, sucrose gradient fractions, sequence (P10636 1-383 isoform P10636-6): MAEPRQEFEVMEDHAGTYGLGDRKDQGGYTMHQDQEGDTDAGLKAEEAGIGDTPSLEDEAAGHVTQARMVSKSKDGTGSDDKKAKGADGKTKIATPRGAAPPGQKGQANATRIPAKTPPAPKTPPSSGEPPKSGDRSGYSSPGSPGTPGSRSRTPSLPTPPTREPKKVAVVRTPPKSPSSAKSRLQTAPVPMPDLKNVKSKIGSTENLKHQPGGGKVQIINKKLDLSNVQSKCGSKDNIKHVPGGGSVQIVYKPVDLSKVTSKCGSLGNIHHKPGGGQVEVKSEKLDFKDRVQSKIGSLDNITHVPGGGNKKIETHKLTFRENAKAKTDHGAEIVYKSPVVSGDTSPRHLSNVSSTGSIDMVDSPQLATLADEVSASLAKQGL
Aβ40 aggregates, sequence (P05067 672-711 limits assumed): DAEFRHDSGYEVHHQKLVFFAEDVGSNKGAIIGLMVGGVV
tau aggregates (Tau-441 human), sequence (P10636 1-441 isoform P10636-8): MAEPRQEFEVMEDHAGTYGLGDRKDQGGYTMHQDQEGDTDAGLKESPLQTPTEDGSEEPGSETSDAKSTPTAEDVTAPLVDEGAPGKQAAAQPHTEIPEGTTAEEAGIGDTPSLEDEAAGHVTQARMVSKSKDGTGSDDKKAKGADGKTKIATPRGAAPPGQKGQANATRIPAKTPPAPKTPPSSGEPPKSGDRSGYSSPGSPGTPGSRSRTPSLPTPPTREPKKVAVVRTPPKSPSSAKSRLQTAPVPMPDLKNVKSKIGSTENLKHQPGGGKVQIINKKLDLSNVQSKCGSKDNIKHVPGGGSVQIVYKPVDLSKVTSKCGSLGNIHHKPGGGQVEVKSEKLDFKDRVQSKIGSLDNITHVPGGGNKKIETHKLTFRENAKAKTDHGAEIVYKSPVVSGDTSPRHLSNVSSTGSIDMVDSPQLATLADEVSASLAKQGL

With `O=C(O)Cc1cc(-c2ccc(C(=O)O)s2)sc1-c1ccc(-c2sc(-c3ccc(C(=O)O)s3)cc2CC(=O)O)s1` [pFTAA, 3''',4'-bis(carboxymethyl)-[2,2':5',2'':5'',2''':5''',2''''-quinquethiophene]-5,5''''-dicarboxylic acid] the “emission spectrum shift over the tau aggregation” value [1] was “No emission spectrum shifts”, the “binding ratio (Kd compared with the 50% sucrose tau Kd)” value (Aβ40 aggregates; 200 minute Aβ) was 5 and the “binding ratio (Kd compared with the 50% sucrose tau Kd)” value (Aβ40 aggregates; 24 hour Aβ) was 3. For the same molecule, the Kd (Aβ40 aggregates; Aβ40 aggregates at 90 min) was “no binding affinity”, the Kd (Aβ40 aggregates; Kd, Aβ40 aggregates at 200 min) was 0.93 ± 0.3 µM and the Kd (Aβ40 aggregates; Kd, Aβ40 aggregates at 24 h) was 0.65 ± 0.19 µM. For the same molecule, the “binding ratio (Kd compared with the 50% sucrose tau Kd)” value ([2]; 10% sucrose tau) was 148, the “binding ratio (Kd compared with the 50% sucrose tau Kd)” value ([2]; 20% sucrose tau) was 14 and the “binding ratio (Kd compared with the 50% sucrose tau Kd)” value ([2]; 30% sucrose tau) was 26. The “binding ratio (Kd compared with the 50% sucrose tau Kd)” value ([2]; 40% sucrose tau) was 6, the “binding ratio (Kd compared with the 50% sucrose tau Kd)” value ([2]; 50% sucrose tau) was 1 and the Kd ([2]; 10% sucrose tau fraction) was 29.6 ± 2.1 µM. It also gave a Kd ([2]; 20% sucrose tau fraction) of 2.75 ± 0.57 µM, a Kd ([2]; 40% sucrose tau fraction) of 1.29 ± 0.2 µM and a Kd ([2]; 50% sucrose tau fraction) of 0.2 ± 0.01 µM.
